Data on 12 compounds can be found in ChEMBL document CHEMBL1154143, “Cytotoxic and anti-inflammatory cembranoids from the soft coral Lobophytum crassum” (J Nat Prod, 2008).

Converted amounts (≈) assume the structure as drawn.

In one experiment the test system is HepG2. Description: Cytotoxicity against human HepG2 cells by MTT assay. It is filed as functional, cell-based. The gist of the method:
(§1)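 Human cancer cell lines obtained from ATCC. Cytotoxicity read by MTT colorimetric method.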

The nature of experiment [1]: Cytotoxicity against human Hep3B cells by MTT assay. The format is functional, cell-based, Hep 3B2. The gist of the method: as §1
Another experiment has as its system MDA-MB-231. Briefly: Cytotoxicity against human MDA-MB-231 cells by MTT assay. It is filed as functional, cell-based. The gist of the method:
as §1

The subject of a further experiment is MCF7. Briefly: Cytotoxicity against human MCF7 cells by MTT assay. The format is functional, cell-based. The gist of the method: as §1
Another experiment has as its system A549. Briefly: Cytotoxicity against human A549 cells by MTT assay. It is filed as functional, cell-based. In outline: as §1
Another experiment deals with Ca9-22. Description: Cytotoxicity against human Ca9-22 cells by MTT assay. It is filed as functional, cell-based. The gist of the method:
as §1

For experiment [2], the system named is RAW264.7. Briefly: Antiinflammatory activity in mouse RAW264.7 cells assessed as reduction in LPS-induced iNOS protein level at 10 uM treated 5 mins before LPS challenge by Western blot analysis relative to control. It is filed as functional. Set-up: scale not given: the % may be the effect or the level left. The gist of the method: (§2)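 Murine RAW 264.7 macrophages kept in DMEM with 10% heat-inactivated FBS at 37 °C, 5% CO2. Compound added 5 min before LPS (0.01 µg/mL), then 16 h incubation. Lysates of equal protein run on SDS-PAGE and blotted. iNOS and COX-2 probed, β-actin used as loading control, ECL detection. Band IOD expressed relative to the LPS-only control. One-way ANOVA with Student-Newman-Keuls test.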

Experiment [3] relates to RAW264.7. Briefly: Antiinflammatory activity in mouse RAW264.7 cells assessed as reduction in LPS-induced COX2 protein level at 10 uM treated 5 mins before LPS challenge by Western blot analysis relative to control. It is filed as functional. Set-up: scale not given: the % may be the effect or the level left. In outline: as §2

Take `C=C(CO)[C@@H]1CC[C@@](C)(OO)/C=C/C/C(C)=C/CC/C(C)=C/[C@@H]1O` [CRASSUMOLIDE E]: the IC50 (with HepG2; in experiment [1]; in the experiment on MDA-MB-231; in the experiment on MCF7; in the experiment with A549; in the experiment with Ca9-22) was greater than 5 µg/mL in each case.

Regarding `COc1cccc2c1C(=O)c1c(O)c3c(c(O)c1C2=O)C[C@@](O)(C(=O)CO)C[C@@H]3O[C@H]1C[C@H](N)[C@H](O)[C@H](C)O1` [DOXORUBICIN], the IC50 was 0.2 µg/mL (≈ 0.368 µM) in the experiment with HepG2; 0.2 µg/mL (≈ 0.368 µM) in experiment [1]; 0.2 µg/mL (≈ 0.368 µM) in the experiment on MDA-MB-231; 0.2 µg/mL (≈ 0.368 µM) with MCF7; 0.1 µg/mL (≈ 0.184 µM) in the experiment with Ca9-22.

On to `C=C1C(=O)O[C@H]2/C=C(\C)CC/C=C(\CO)CC/C=C(\C)CC[C@@H]12` [CRASSUMOLIDE B], for which the IC50 (in the experiment on HepG2; in experiment [1]; with MDA-MB-231; in the experiment on MCF7; with A549; in the experiment on Ca9-22) was greater than 5 µg/mL each time.

As to `C=C1C(=O)O[C@H]2C/C(C)=C/[C@@H](O)C/C(C)=C/CC/C(C)=C/C[C@H]12` [CRASSUMOLIDE A], the half-inhibitory concentration (IC50) is greater than 5 µg/mL in the experiment on HepG2; greater than 5 µg/mL in experiment [1]; greater than 5 µg/mL in the experiment with MDA-MB-231; greater than 5 µg/mL with MCF7; greater than 5 µg/mL in the experiment on A549; 3.2 µg/mL (≈ 10.1 µM) with Ca9-22. Moreover, the figures for the Activity in the experiment with RAW264.7 [2] and in the experiment on RAW264.7 [3] were 26.8% and 50.2%, respectively.

For `C=C1C(=O)O[C@H]2/C=C(\C)CC/C=C(\C(=O)OC)CC/C=C(\C)CC[C@@H]12` [CRASSUMOLIDE C], the concentration for half-maximal inhibition (IC50) with HepG2 is greater than 5 µg/mL; in experiment [1] it was greater than 5 µg/mL; in the experiment on MDA-MB-231, greater than 5 µg/mL; in the experiment with MCF7, greater than 5 µg/mL; with A549, greater than 5 µg/mL; with Ca9-22 it was 1.7 µg/mL (≈ 4.94 µM). The Activity with RAW264.7 [2] is 2.3%; in the experiment on RAW264.7 [3], 34.5%.

On to `C=C1C(=O)O[C@H]2/C=C(\C)CC/C=C(\C)C/C=C/[C@](C)(O)CC[C@@H]12` [CRASSUMOLIDE D], for which the IC50 (in the experiment with HepG2; in experiment [1]; with MDA-MB-231; with MCF7; in the experiment on A549; in the experiment on Ca9-22) was greater than 5 µg/mL throughout.

`C=C(CO)[C@@H]1CC/C(C)=C/CC/C(C)=C/CC/C(C)=C/[C@@H]1O`: the half-maximal inhibitory concentration (IC50) (in the experiment with HepG2; in experiment [1]; with MDA-MB-231; in the experiment with MCF7; in the experiment with A549; in the experiment on Ca9-22) was greater than 5 µg/mL in each case.

Take `C/C1=C\[C@@H]2OC(=O)[C@@H](CN(C)C)[C@@H]2CCC(C)/C=C/C/C(C(=O)O)=C/CC1` (stereo not given in full): the half-maximal inhibitory concentration (IC50) (in the experiment on HepG2; in experiment [1]; in the experiment with MDA-MB-231; with MCF7; in the experiment with A549; in the experiment on Ca9-22) was greater than 5 µg/mL in each case.

With `C=C1C(=O)O[C@H]2/C=C(\C)C/C=C/[C@@](C)(O)CC/C=C(\C)CC[C@@H]12` [CRASSUMOLIDE F], the 50% inhibitory concentration (IC50) (in the experiment on HepG2; in experiment [1]; with MDA-MB-231; in the experiment on MCF7; in the experiment on A549; in the experiment on Ca9-22) was greater than 5 µg/mL in each case.

Turning to `O=C(/C=C/c1ccc(O)c(O)c1)OCCc1ccccc1` [CAFFEIC ACID PHENETHYL ESTER], the Activity in the experiment with RAW264.7 [2] is 2.5%; with RAW264.7 [3], 67.2%.

Turning to `C=C1C(=O)O[C@H]2/C=C(\C)CC/C=C(/C(=O)O)CC/C=C(\C)CC[C@@H]12` [LOBOHEDLEOLIDE], the IC50 in the experiment on HepG2 was greater than 5 µg/mL; in experiment [1] it was 4.7 µg/mL (≈ 14.2 µM); in the experiment on MDA-MB-231, greater than 5 µg/mL; in the experiment on MCF7, greater than 5 µg/mL; in the experiment on A549, 4.6 µg/mL (≈ 13.9 µM); in the experiment with Ca9-22, 2.8 µg/mL (≈ 8.47 µM). Besides, the Activity came out at 21.5% in the experiment with RAW264.7 [2] and 39.2% in the experiment with RAW264.7 [3].

Take `C=C1C(=O)O[C@H]2/C=C(\C)CC[C@H](OC(C)=O)[C@@]3(C)CC[C@H](OO3)/C(C)=C\C[C@@H]12` [DENTICULATOLIDE]: the IC50 was 2.4 µg/mL (≈ 6.15 µM) in the experiment with HepG2; 2.5 µg/mL (≈ 6.4 µM) in experiment [1]; 2 µg/mL (≈ 5.12 µM) in the experiment with MDA-MB-231; 2 µg/mL (≈ 5.12 µM) in the experiment with MCF7; 2.3 µg/mL (≈ 5.89 µM) in the experiment on A549; 1.2 µg/mL (≈ 3.07 µM) in the experiment on Ca9-22. Also, the results for the Activity in the experiment with RAW264.7 [2] and in the experiment with RAW264.7 [3] were 10.2% and 34.3%, respectively.
